Assay results reported in ChEMBL document CHEMBL1150367, “High specific activity tritium-labeled N-(2-methoxybenzyl)-2,5-dimethoxy-4-iodophenethylamine (INBMeO): a high-affinity 5-HT2A receptor-selective agonist radioligand” (Bioorg Med Chem, 2008).

How the values were obtained:
[1] = molecular target: T1, 5-hydroxytryptamine receptor 2A (Homo sapiens, UniProt P28223); experiment: Displacement of [3H]ketanserin from human 5HT2A receptor expressed in human A549 cells; assay type: cell-based
[2] = molecular target: T1, 5-hydroxytryptamine receptor 2A; experiment: Displacement of [3H]INBMeO from human 5HT2A receptor expressed in human A549 cells; assay type: cell-based
[3] = molecular target: T1, 5-hydroxytryptamine receptor 2A; experiment: Displacement of [3H]ketanserin from human 5HT2A receptor expressed in human HEK293 cells; assay type: cell-based
[4] = molecular target: T1, 5-hydroxytryptamine receptor 2A; experiment: Displacement of [3H]INBMeO from human 5HT2A receptor expressed in human HEK293 cells; assay type: cell-based
[5] = molecular target: T1, 5-hydroxytryptamine receptor 2A; experiment: Binding affinity to human 5HT2A receptor expressed in human A549 cells; assay type: cell-based; details: for Bmax: tested as the 3H-labelled form
Summary of the method: (§1)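 Incubated 60 min at 25 °C in 50 mM Tris, 4 mM MgCl2, pH 7.4, with 1% BSA. Nonspecific defined by 10 μM cinanserin; filtration and scintillation counting.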

[6] = molecular target: T1, 5-hydroxytryptamine receptor 2A; experiment: Binding affinity to human 5HT2A receptor expressed in human HEK293 cells; assay type: cell-based; details: for Bmax: tested as the 3H-labelled form; summary of the method: as §1
[7] = molecular target: 5-hydroxytryptamine receptor 2C (Homo sapiens, UniProt P28335); experiment: Binding affinity to 5HT2C receptor
[8] = molecular target: 5-hydroxytryptamine receptor 6 (Homo sapiens, UniProt P50406); experiment: Binding affinity to 5HT6 receptor
Mu-type opioid receptor = Mu-type opioid receptor (Homo sapiens, UniProt P35372); experiment: Binding affinity to mu opioid receptor
Sequence of Mu-type opioid receptor (P35372 whole entry): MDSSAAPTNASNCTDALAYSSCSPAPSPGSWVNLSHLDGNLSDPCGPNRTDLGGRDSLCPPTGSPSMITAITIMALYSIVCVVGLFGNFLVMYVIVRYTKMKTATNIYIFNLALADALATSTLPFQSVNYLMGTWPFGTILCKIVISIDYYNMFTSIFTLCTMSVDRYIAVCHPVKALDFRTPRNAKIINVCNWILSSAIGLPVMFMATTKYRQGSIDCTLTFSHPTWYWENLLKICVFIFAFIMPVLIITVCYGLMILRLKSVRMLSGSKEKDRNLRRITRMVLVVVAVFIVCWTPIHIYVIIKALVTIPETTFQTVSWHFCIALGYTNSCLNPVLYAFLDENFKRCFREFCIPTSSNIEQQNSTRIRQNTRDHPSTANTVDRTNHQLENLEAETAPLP

Histamine H1 receptor = Histamine H1 receptor (Homo sapiens, UniProt P35367); experiment: Binding affinity to histamine H1 receptor
[9] = molecular target: 5-hydroxytryptamine receptor 2B (Homo sapiens, UniProt P41595); experiment: Binding affinity to 5HT2B receptor
[10] = molecular target: Kappa-type opioid receptor (Homo sapiens, UniProt P41145); experiment: Binding affinity to kappa opioid receptor
[11] = molecular target: 5-hydroxytryptamine receptor 1A (Homo sapiens, UniProt P08908); experiment: Binding affinity to 5HT1A receptor
Sequence of 5-hydroxytryptamine receptor 1A (P08908 whole entry): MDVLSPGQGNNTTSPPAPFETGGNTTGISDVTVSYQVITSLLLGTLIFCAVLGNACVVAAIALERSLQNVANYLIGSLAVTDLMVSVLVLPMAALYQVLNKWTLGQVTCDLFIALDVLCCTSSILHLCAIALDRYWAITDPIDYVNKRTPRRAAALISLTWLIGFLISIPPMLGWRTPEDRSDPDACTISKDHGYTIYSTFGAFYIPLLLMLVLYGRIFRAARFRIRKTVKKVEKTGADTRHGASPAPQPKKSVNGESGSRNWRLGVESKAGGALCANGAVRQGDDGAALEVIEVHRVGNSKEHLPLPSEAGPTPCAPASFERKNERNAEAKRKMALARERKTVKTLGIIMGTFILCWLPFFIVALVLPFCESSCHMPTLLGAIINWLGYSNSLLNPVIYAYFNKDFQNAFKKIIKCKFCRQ

D(3) dopamine receptor = D(3) dopamine receptor (Homo sapiens, UniProt P35462); experiment: Binding affinity to dopamine D3 receptor
[12] = molecular target: 5-hydroxytryptamine receptor 7 (Homo sapiens, UniProt P34969); experiment: Binding affinity to 5HT7 receptor
Sequence of 5-hydroxytryptamine receptor 7 (P34969 whole entry): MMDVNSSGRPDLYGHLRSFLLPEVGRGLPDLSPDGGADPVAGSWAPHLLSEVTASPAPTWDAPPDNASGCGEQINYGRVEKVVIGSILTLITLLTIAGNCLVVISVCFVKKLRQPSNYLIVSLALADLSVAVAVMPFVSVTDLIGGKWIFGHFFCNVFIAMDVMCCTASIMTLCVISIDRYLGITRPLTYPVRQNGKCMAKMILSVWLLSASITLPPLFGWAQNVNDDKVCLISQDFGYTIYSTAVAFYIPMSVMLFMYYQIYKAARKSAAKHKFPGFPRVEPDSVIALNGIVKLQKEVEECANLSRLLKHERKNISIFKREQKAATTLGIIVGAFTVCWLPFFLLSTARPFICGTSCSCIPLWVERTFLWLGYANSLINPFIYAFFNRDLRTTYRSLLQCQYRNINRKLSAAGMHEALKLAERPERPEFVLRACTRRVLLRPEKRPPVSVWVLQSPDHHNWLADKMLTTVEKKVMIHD

Histamine H2 receptor = Histamine H2 receptor (Homo sapiens, UniProt P25021); experiment: Binding affinity to histamine H2 receptor
[13] = molecular target: 5-hydroxytryptamine receptor 1D (Homo sapiens, UniProt P28221); experiment: Binding affinity to 5HT1D receptor
[14] = molecular target: Alpha-1A adrenergic receptor (Homo sapiens, UniProt P35348); experiment: Binding affinity to alpha 1A adrenergic receptor
Sequence of Alpha-1A adrenergic receptor (P35348 whole entry): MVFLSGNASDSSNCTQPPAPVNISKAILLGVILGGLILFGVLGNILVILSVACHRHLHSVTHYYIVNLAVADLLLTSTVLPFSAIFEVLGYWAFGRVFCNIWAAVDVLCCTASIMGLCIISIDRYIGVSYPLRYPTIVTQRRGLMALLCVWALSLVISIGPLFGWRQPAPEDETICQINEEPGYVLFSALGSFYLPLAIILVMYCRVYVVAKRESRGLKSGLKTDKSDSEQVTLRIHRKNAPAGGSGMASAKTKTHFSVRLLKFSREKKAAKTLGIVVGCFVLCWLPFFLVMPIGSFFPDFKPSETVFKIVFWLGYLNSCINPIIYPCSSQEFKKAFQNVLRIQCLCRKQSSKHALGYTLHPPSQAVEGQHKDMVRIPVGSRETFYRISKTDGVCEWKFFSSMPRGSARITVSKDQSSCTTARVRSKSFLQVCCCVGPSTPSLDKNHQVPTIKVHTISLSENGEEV

[15] = molecular target: Delta-type opioid receptor (Homo sapiens, UniProt P41143); experiment: Binding affinity to delta opioid receptor
[16] = molecular target: Sodium-dependent serotonin transporter (Homo sapiens, UniProt P31645); experiment: Binding affinity to serotonin uptake transporter
[17] = molecular target: 5-hydroxytryptamine receptor 5A (Homo sapiens, UniProt P47898); experiment: Binding affinity to 5HT5A receptor
Sequence of 5-hydroxytryptamine receptor 5A (P47898 whole entry): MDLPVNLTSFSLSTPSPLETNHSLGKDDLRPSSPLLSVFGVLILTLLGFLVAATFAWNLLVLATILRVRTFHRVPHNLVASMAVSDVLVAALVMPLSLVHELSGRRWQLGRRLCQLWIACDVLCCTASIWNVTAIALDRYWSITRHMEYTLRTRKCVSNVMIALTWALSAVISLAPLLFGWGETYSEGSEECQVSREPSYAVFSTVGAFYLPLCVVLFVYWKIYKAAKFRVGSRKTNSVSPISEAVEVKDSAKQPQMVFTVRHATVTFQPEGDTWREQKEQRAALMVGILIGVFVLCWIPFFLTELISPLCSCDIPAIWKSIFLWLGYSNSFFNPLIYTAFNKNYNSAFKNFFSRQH

[18] = molecular target: 5-hydroxytryptamine receptor 1B (Homo sapiens, UniProt P28222); experiment: Binding affinity to 5HT1B receptor
Sequence of 5-hydroxytryptamine receptor 1B (P28222 whole entry): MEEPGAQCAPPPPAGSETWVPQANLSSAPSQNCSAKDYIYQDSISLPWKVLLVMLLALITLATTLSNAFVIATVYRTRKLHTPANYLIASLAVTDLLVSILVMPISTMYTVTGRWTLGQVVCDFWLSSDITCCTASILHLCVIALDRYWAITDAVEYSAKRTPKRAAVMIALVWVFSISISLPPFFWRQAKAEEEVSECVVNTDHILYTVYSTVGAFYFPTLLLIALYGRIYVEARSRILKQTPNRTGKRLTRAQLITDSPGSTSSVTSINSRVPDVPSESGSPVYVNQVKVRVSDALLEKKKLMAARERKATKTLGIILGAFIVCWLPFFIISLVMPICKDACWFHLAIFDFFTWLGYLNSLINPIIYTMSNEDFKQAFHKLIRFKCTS

D(2) dopamine receptor = D(2) dopamine receptor (Homo sapiens, UniProt P14416); experiment: Binding affinity to dopamine D2 receptor
Sequence of D(2) dopamine receptor (P14416 whole entry): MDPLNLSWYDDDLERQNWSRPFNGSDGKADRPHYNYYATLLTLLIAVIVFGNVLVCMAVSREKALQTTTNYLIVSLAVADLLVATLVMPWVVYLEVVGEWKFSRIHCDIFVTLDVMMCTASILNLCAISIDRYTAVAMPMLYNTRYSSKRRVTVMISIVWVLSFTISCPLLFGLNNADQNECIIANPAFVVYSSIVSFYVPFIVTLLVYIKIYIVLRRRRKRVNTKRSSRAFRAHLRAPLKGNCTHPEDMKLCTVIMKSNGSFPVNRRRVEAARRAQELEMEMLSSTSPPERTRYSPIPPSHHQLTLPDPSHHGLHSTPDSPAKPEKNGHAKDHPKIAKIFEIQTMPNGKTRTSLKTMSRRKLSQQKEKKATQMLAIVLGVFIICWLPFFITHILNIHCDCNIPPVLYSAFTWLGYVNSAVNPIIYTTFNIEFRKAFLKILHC

D(1A) dopamine receptor = D(1A) dopamine receptor (Homo sapiens, UniProt P21728); experiment: Binding affinity to dopamine D1 receptor
[19] = molecular target: 5-hydroxytryptamine receptor 3A (Homo sapiens, UniProt P46098); experiment: Binding affinity to 5HT3 receptor
Sequence of 5-hydroxytryptamine receptor 3A (P46098 whole entry): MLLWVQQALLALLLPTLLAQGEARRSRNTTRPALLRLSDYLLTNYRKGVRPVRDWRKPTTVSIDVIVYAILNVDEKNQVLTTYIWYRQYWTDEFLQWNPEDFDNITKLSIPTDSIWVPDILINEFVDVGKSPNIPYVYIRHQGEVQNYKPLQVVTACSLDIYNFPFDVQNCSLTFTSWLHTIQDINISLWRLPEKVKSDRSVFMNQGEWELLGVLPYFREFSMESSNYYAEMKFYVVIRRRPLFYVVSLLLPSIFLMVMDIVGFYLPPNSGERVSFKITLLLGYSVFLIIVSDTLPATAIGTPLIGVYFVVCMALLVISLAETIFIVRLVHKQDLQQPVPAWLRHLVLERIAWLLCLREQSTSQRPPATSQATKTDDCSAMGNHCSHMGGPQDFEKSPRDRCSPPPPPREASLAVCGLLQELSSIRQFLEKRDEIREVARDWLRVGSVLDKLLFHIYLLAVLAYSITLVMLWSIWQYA

[20] = molecular target: 5-hydroxytryptamine receptor 1E (Homo sapiens, UniProt P28566); experiment: Binding affinity to 5HT1E receptor
D(1B) dopamine receptor = D(1B) dopamine receptor (Homo sapiens, UniProt P21918); experiment: Binding affinity to dopamine D5 receptor
Sequence of D(1B) dopamine receptor (P21918 whole entry): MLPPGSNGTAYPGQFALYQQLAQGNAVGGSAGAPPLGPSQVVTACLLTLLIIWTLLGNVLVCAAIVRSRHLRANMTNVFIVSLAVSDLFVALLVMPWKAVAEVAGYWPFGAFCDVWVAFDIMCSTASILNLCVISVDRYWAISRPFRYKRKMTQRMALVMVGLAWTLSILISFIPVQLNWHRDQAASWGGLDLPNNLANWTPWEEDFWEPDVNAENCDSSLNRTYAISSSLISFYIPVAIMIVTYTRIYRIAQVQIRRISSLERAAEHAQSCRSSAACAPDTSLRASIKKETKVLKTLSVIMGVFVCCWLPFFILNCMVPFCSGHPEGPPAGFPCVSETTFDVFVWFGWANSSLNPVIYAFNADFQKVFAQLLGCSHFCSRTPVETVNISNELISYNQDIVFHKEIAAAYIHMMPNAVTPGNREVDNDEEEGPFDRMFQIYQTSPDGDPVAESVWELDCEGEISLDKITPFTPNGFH

[21] = molecular target: Muscarinic acetylcholine receptor M1 (Homo sapiens, UniProt P11229); experiment: Binding affinity to muscarinic M1 receptor
[22] = molecular target: Muscarinic acetylcholine receptor M2 (Homo sapiens, UniProt P08172); experiment: Binding affinity to muscarinic M2 receptor
[23] = molecular target: Muscarinic acetylcholine receptor M3 (Homo sapiens, UniProt P20309); experiment: Binding affinity to muscarinic M3 receptor
[24] = molecular target: Muscarinic acetylcholine receptor M4 (Homo sapiens, UniProt P08173); experiment: Binding affinity to muscarinic M4 receptor
Sequence of Muscarinic acetylcholine receptor M4 (P08173 whole entry): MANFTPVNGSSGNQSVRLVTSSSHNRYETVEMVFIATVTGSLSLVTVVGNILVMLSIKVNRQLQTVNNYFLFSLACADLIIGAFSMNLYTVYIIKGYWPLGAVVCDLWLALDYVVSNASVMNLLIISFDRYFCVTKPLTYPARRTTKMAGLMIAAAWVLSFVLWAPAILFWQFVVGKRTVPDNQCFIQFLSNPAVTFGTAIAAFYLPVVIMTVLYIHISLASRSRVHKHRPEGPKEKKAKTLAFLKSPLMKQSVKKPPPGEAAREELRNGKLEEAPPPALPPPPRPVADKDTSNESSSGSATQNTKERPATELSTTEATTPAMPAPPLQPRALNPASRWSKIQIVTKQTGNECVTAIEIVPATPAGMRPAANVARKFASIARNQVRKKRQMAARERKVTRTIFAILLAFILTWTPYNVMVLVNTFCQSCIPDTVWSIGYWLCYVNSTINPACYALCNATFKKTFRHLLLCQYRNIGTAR

[25] = molecular target: Muscarinic acetylcholine receptor M5 (Homo sapiens, UniProt P08912); experiment: Binding affinity to muscarinic M5 receptor
Histamine H3 receptor = Histamine H3 receptor (Homo sapiens, UniProt Q9Y5N1); experiment: Binding affinity to histamine H3 receptor
[26] = molecular target: Sodium-dependent dopamine transporter (Homo sapiens, UniProt Q01959); experiment: Binding affinity to dopamine uptake transporter

T1 sequence (P28223 whole entry): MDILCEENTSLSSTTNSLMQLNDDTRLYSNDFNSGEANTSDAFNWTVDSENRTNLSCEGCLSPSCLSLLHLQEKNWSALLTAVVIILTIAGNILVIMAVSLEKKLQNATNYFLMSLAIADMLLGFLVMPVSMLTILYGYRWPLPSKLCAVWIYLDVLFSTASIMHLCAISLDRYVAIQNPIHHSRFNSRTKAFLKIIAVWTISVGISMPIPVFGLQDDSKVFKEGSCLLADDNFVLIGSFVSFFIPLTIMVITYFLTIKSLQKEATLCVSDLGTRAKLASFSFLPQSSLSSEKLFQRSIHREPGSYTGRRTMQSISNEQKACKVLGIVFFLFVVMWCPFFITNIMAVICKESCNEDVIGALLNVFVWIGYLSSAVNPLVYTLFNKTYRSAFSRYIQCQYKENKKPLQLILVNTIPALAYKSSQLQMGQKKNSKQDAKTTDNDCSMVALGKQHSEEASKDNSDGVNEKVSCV

## CN(C)CCCSc1ccccc1NC(=O)/C=C/c1ccccc1 [CINANSERIN]
[1]
  Ki: 17 nM
[2]
  Ki: 24 nM
[3]
  Ki: 13 nM
[4]
  Ki: 22 nM

## COc1cc(CCNCc2ccccc2OC)c(OC)cc1I
[5]
  Bmax: 480 fmol/mg
[6]
  Bmax: 2210 fmol/mg

## O=C(c1ccc(F)cc1)C1CCN(CCn2c(=O)[nH]c3ccccc3c2=O)CC1
[5]
  Bmax: 890 fmol/mg
[6]
  Bmax: 3260 fmol/mg

## [3H]C([3H])([3H])Oc1cc(I)c(OC)cc1CCNCc1ccccc1OC([3H])([3H])[3H]
[7]
  Ki: 2 nM
[8]
  Ki: 73 nM
Mu-type opioid receptor
  Ki: 82 nM
Histamine H1 receptor
  Ki: 189 nM
[9]
  Ki: 231 nM
[10]
  Ki: 288 nM
[11]
  Ki: > 500 nM
D(3) dopamine receptor
  Ki: > 500 nM
[12]
  Ki: > 500 nM
Histamine H2 receptor
  Ki: > 500 nM
[13]
  Ki: > 500 nM
[14]
  Ki: > 500 nM
[15]
  Ki: > 500 nM
[16]
  Ki: > 500 nM
[17]
  Ki: > 500 nM
[18]
  Ki: > 500 nM
D(2) dopamine receptor
  Ki: > 500 nM
D(1A) dopamine receptor
  Ki: > 500 nM
[19]
  Ki: > 500 nM
[20]
  Ki: > 500 nM
D(1B) dopamine receptor
  Ki: > 500 nM
[21]
  Ki: > 500 nM
[22]
  Ki: > 500 nM
[23]
  Ki: > 500 nM
[24]
  Ki: > 500 nM
[25]
  Ki: > 500 nM
Histamine H3 receptor
  Ki: > 500 nM
[26]
  Ki: > 500 nM
[5]
  Kd: 0.097 nM
[6]
  Kd: 0.15 nM
